According to ChEMBL document CHEMBL3627606, “Development of Novel, CNS Penetrant Positive Allosteric Modulators for the Metabotropic Glutamate Receptor Subtype 1 (mGlu1), Based on an N-(3-Chloro-4-(1,3-dioxoisoindolin-2-yl)phenyl)-3-methylfuran-2-carboxamide Scaffold, That Potentiate Wild Type and Mutant mGlu1 Receptors Found in …” (J Med Chem, 2015):

Key:
[1] = biological target: T1, Metabotropic glutamate receptor 4 (Homo sapiens, UniProt Q14833); assay: Positive allosteric modulation of human mGlu4 receptor assessed as potentiation of glutamate-induced calcium mobiliztion by cell based assay relative to PHCCC
[2] = biological target: T1, Metabotropic glutamate receptor 4; assay: Positive allosteric modulation of human mGlu4 receptor assessed as potentiation of glutamate-induced calcium mobiliztion by cell based assay; assay type: functional; details: read-out: EC50
[3] = biological target: T2, Metabotropic glutamate receptor 1 (Homo sapiens, UniProt Q13255); assay: Positive allosteric modulation of human mGlu1 receptor in HEK293 cells assessed as potentiation of glutamate-induced calcium mobiliztion by Fluo-4AM dye based fluorescence analysis; assay type: functional, cell-based; details: read-out: EC50
Target sequence in this assay (Q13255 whole entry): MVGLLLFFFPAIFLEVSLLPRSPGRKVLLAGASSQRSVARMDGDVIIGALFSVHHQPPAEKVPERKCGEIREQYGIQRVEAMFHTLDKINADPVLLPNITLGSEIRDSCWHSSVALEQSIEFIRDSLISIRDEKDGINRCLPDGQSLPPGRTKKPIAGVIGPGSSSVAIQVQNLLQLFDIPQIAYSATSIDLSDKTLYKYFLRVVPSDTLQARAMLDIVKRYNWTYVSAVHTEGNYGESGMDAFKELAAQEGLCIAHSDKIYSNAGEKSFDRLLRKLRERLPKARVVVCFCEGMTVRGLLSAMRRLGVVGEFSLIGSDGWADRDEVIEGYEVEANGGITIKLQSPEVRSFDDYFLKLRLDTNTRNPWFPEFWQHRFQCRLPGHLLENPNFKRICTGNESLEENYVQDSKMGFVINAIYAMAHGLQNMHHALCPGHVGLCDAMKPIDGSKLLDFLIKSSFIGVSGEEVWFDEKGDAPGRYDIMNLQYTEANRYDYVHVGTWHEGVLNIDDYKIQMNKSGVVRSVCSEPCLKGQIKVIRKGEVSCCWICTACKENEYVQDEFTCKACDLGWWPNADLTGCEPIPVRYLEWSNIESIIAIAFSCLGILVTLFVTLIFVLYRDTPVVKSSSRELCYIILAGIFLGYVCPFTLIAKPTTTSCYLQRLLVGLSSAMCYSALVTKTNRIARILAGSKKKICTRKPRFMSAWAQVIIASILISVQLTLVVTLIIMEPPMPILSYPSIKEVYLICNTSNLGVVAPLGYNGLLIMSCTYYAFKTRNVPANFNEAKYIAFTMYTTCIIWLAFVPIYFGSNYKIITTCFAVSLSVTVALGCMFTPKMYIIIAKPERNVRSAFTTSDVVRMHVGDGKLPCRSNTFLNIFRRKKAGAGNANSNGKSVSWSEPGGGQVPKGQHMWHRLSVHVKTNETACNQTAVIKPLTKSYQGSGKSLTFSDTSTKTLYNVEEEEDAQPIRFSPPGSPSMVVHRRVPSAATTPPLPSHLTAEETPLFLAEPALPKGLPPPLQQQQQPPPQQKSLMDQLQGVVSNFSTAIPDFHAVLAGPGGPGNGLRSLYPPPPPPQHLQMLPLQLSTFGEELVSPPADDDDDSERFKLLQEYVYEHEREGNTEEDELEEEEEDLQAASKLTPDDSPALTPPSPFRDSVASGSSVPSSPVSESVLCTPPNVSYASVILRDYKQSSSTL

Homo sapiens = species: Homo sapiens; assay: Selectivity index, ratio of EC50 for human mGlu4 receptor to EC50 for human mGlu1 receptor
[4] = biological target: T2, Metabotropic glutamate receptor 1; assay: Positive allosteric modulation of human mGlu1 receptor in HEK293 cells assessed as potentiation of glutamate-induced calcium mobiliztion by Fluo-4AM dye based fluorescence analysis relative to glutamate; assay type: functional, cell-based
Target sequence in this assay (Q13255 19-1194 limits assumed): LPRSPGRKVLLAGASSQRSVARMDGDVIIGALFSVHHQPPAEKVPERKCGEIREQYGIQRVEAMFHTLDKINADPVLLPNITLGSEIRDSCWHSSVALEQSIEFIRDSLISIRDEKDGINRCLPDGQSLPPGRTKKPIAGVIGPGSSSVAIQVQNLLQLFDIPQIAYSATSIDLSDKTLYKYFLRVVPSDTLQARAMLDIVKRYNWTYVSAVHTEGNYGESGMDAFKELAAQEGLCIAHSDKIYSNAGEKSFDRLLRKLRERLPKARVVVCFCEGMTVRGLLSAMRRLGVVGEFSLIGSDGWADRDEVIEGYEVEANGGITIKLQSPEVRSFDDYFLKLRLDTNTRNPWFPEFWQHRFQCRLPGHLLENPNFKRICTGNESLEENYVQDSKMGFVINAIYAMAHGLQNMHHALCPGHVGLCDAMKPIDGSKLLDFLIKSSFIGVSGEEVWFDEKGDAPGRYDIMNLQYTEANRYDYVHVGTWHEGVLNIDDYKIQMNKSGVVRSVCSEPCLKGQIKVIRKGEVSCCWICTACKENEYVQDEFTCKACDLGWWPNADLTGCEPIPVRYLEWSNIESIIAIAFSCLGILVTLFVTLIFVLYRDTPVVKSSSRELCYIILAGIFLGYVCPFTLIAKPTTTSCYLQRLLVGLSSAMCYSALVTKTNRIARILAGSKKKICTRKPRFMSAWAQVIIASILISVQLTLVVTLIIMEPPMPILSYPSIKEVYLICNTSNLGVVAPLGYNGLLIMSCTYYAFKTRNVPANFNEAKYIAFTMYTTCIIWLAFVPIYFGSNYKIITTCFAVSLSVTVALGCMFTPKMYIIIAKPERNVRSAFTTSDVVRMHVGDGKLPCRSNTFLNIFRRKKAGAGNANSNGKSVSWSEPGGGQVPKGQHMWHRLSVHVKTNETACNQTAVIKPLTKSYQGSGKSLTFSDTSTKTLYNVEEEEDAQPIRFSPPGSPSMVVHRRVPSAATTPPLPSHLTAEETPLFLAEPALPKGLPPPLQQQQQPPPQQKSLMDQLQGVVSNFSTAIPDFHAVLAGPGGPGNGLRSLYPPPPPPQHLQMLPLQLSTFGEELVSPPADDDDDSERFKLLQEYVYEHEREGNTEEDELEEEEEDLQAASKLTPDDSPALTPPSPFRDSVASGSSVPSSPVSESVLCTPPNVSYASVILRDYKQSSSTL

Plasma [5] = assay: Drug level in rat plasma treated with N-(3-chloro-4-(5-chloro-1,3-dioxoisoindolin-2-yl)phenyl)-3-methylfuran-2-carboxamide at 10 uM after 4 hrs by mass spectrometry; assay type: ADME, cell-free
Method in brief: (§1)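 Compound incubated at 10 μM in rat or human plasma at 37 °C. Samples taken at 0 and 4 h were analysed by mass spectrometry for parent and metabolites.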

Plasma [6] = assay: Drug level in human plasma treated with N-(3-chloro-4-(5-chloro-1,3-dioxoisoindolin-2-yl)phenyl)-3-methylfuran-2-carboxamide at 10 uM after 4 hrs by mass spectrometry; assay type: ADME, cell-free
Method in brief: as §1

T1 sequence (Q14833 whole entry): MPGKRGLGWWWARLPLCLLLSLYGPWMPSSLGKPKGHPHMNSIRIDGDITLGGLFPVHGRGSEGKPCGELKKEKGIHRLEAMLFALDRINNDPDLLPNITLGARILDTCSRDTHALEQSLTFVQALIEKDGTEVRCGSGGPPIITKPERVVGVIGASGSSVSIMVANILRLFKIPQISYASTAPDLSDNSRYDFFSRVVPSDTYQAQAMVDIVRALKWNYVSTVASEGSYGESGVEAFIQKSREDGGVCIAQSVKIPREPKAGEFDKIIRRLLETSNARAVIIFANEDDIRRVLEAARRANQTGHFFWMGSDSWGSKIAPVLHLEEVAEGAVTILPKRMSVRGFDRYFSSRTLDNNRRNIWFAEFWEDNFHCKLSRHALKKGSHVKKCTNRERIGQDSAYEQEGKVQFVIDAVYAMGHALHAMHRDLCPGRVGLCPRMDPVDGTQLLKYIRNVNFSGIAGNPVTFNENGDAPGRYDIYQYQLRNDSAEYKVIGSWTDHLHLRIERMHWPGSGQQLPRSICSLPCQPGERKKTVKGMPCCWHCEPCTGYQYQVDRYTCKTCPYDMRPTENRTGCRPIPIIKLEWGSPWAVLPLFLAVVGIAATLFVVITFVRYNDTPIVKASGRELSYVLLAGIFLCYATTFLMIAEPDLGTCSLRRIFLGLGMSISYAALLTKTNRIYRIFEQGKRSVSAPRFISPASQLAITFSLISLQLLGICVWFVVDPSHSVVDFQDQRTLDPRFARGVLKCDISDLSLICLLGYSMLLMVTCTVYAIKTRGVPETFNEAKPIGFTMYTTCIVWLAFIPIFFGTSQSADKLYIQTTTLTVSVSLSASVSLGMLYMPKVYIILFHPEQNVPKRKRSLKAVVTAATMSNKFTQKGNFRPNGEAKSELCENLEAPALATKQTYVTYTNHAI

EC50 [3] [µM] | %max [4] [%] | Compound | also measured
> 10 | 45 | O=C(Nc1ccc(N2C(=O)c3ccccc3C2=O)c(Cl)c1)c1ccc(Br)o1 | 
> 10 | 55 | O=C(Nc1ccc(N2C(=O)c3ccccc3C2=O)c(Cl)c1)c1ccc(Cl)o1 | 
> 10 |  | O=C(Nc1ccc(N2C(=O)c3ccccc3C2=O)c(Cl)c1)c1cncs1 | 
> 10 | 30 | O=C(Nc1ccc(N2C(=O)c3ccccc3C2=O)c(Cl)c1)c1ccc(-c2ccccc2)o1 | 
> 10 |  | O=C(Nc1ccc(N2C(=O)c3ccccc3C2=O)c(Cl)c1)c1cnc[nH]1 | 

Second part, the molecule before the results:

Compound | EC50 [3] [µM] | %max [4] [%] | also measured
Cc1ccc2c(c1)C(=O)N(c1ccc(NC(=O)c3occc3C)cc1Cl)C2=O | 0.0544 | 86 | %max [1]: 69%; EC50 [2]: 0.323 µM; Ratio EC50 (Homo sapiens): 5.9
CN(C)Cc1ccc(C(=O)Nc2ccc(N3C(=O)c4ccccc4C3=O)c(Cl)c2)o1 | > 10 |  | 
Cc1cc(C)c(C(=O)Nc2ccc(N3C(=O)c4ccccc4C3=O)c(Cl)c2)o1 | > 10 |  | 
CC(C)(C)c1ccc(C(=O)Nc2ccc(N3C(=O)c4ccccc4C3=O)c(Cl)c2)o1 | > 10 |  | 
O=C(Nc1ccc(N2C(=O)c3ccccc3C2=O)c(Cl)c1)c1coc2ccccc12 | > 10 |  | 
O=C(Nc1ccc(N2C(=O)c3ccccc3C2=O)c(Cl)c1)c1ccc[nH]1 | > 10 |  | 
CS(=O)(=O)c1ccc(C(=O)Nc2ccc(N3C(=O)c4ccccc4C3=O)c(Cl)c2)o1 | > 10 | 35 | 
O=C(Nc1ccc(N2C(=O)c3ccccc3C2=O)c(Cl)c1)c1cccs1 | > 10 |  | 
CCc1ccc(C(=O)Nc2ccc(N3C(=O)c4ccccc4C3=O)c(Cl)c2)o1 | > 10 | 30 | 
Cc1ccoc1C(=O)Nc1ccc(NC(=O)c2ccc(Cl)cc2C(=O)O)c(Cl)c1 |  |  | Drug metabolism (Plasma [5]): metabolite_detected; Drug metabolism (Plasma [6]): metabolite_detected
Cc1ccoc1C(=O)Nc1ccc(NC(=O)c2cc(Cl)ccc2C(=O)O)c(Cl)c1 |  |  | Drug metabolism (Plasma [5]): metabolite_detected; Drug metabolism (Plasma [6]): metabolite_detected
O=C(Nc1ccc(N2C(=O)c3ccccc3C2=O)c(Cl)c1)c1csnn1 | > 10 | 39 | 
O=C(Nc1ccc(N2C(=O)c3ccccc3C2=O)c(Cl)c1)c1cn[nH]c1 | > 10 |  | 
